In ChEMBL document CHEMBL4513216, “Probing the Open Global Health Chemical Diversity Library for Multistage-Active Starting Points for Next-Generation Antimalarials” (ACS Infect Dis, 2020) one finds cytotoxicity data, which are given here for 96 compounds.

This data set is described as follows: Toxicity liver stage against HepG2, at 10uM. It counts as cell-based. Also on record: test concentration 10 uM, cell line HepG2-A16-CD81EGFP. The note with it: human, HepG2-A16-CD81EGFP cells; read-out: INHIBITION
In outline: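 Uninfected HepG2-A16-CD81EGFP cells, 3 × 10^3 per well, 1536-well, plated on prespotted compound at 10 μM final, parasite-free screening media added to match infected plates; puromycin 10 μM positive, DMSO 0.5% negative; run in parallel with 48 h PbLuc assay at 37 °C, 5% CO2; viability by CellTiter-Glo luminescence, normalized to controls.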
Turning to `OCCn1nccc1C1CCN(CCOc2ccccc2)CC1`, the cytotoxicity at 10 µM was -0.121%.

As to `O=C1CCCN1Cc1nnc2n1CCCN(C(=O)c1ccc[nH]1)C2`, the cytotoxicity at 10 µM was -107%.

Turning to `CN(Cc1noc(C2CC2)n1)C1CCN(Cc2ccc(F)c(F)c2)C1` (stereo unspecified), the cytotoxicity at 10 µM is -0.279%.

For the compound `CCOC(=O)CC1CCCCN1C(=O)c1cc(C)on1` (stereo unspecified), the cytotoxicity at 10 µM amounted to 5.53%.

On to `COCCN1CCC2(CCN(c3ncccn3)CC2)C1=O`, for which the cytotoxicity at 10 µM was 3.47%.

As for `CC1(C(=O)N2CCN(c3ncccn3)CC2)CNCCO1` (stereo unspecified), the cytotoxicity at 10 µM was -0.79%.

Turning to `CO[C@@H]1CO[C@@]2(CCCN(C(=O)N3CCCC3)C2)C1`, the cytotoxicity at 10 µM is -98.6%.

Turning to `CC[C@@H]1N(Cc2ccco2)CCC[C@]12CCC(=O)N2C`, the cytotoxicity at 10 µM is -0.00736%.

Take `COCCn1cc(C(=O)NC2CCS(=O)(=O)C2)c2ccccc2c1=O` (stereo unspecified): the cytotoxicity at 10 µM was -4.17%.

Consider `Cc1cc(CN2CCC(C(=O)O)(n3ccc(-c4ccco4)n3)CC2)on1`, for which the cytotoxicity at 10 µM is -131%.

As for `O=C(CCNCc1cc(O)c2cc(F)ccc2n1)N1CCCC1`, the cytotoxicity at 10 µM is -49.3%.

Turning to `CS(=O)(=O)NC1CCCN(C(=O)NCc2ccoc2)C1` (stereo unspecified), the cytotoxicity at 10 µM was -14.9%.

For `CNC(=O)CN(C)C(=O)c1cc2ccccc2cc1OC`, the cytotoxicity at 10 µM was determined as 17.1%.

As to `Cc1nc(CN2CCO[C@H]3CN(C(=O)Cc4cccs4)C[C@H]32)cs1`, the cytotoxicity at 10 µM was -124%.

As to `CCn1ncnc1C(C)NC(=O)CC1CCN(C(C)C)CC1` (stereo unspecified), the cytotoxicity at 10 µM was -133%.

For the compound `CC(C)=CCN1C[C@@H]2CC[C@H]1CN(Cc1cc(=O)[nH]c(=O)[nH]1)C2`, the cytotoxicity at 10 µM is -17.3%.

For the compound `CN(CCc1ccccc1)c1cnn(CC2COCCO2)c(=O)c1` (stereo unspecified), the cytotoxicity at 10 µM was -10.3%.

Regarding `Cc1c(-c2c(-c3ccccc3)ncn2[C@H](CO)C(=O)O)cnn1C`, the cytotoxicity at 10 µM amounted to 4.28%.

As to `O=c1ccc2c([nH]1)CCC(NCc1ccncc1)C2` (stereo unspecified), the cytotoxicity at 10 µM is -6.22%.

As to `O=C1CC2(CCSC2)C(=O)N1Cc1coc(-c2ccccc2)n1` (stereo unspecified), the cytotoxicity at 10 µM turned out to be 5.57%.

Turning to `Cn1cc(CN2CCCC3(CCN3S(C)(=O)=O)C2)cn1` (stereo unspecified), the cytotoxicity at 10 µM was -68.4%.

As for `O=C(O)c1cc(S(=O)(=O)Nc2cc(F)ccc2F)cc2c1OCCO2`, the cytotoxicity at 10 µM was -7.42%.

For the compound `COCCNc1nc(-c2ccc(S(=O)(=O)N3CCCCC3)cc2)cs1`, the cytotoxicity at 10 µM is -42%.

Take `CC(CNS(=O)(=O)c1cccc(Cl)c1)N1CCN(C)CC1` (stereo unspecified): the cytotoxicity at 10 µM came out at 9.26%.

On to `CCC(NC(=O)NCc1cccc(N(C)C)n1)c1cccs1` (stereo unspecified), for which the cytotoxicity at 10 µM was 17.9%.

As for `Cc1nc(N[C@H]2COC[C@@H]2N2CCCC2)c2cnn(C)c2n1`, the cytotoxicity at 10 µM is -1.42%.

Consider `CCC(C)(CC(=O)OC)NCc1nc(C)no1` (stereo unspecified), for which the cytotoxicity at 10 µM is -5.69%.

For `CCCc1cc(C(=O)N(Cc2cccnc2)C2CCCCC2)[nH]n1`, the cytotoxicity at 10 µM is -11.2%.

`CCc1csc(C2CCCN(C(=O)c3ccc(=O)n(C)n3)C2)n1` (stereo unspecified): the cytotoxicity at 10 µM is -44.1%.

Turning to `O=C(NS(=O)(=O)c1cccc(F)c1)c1ccccc1F`, the cytotoxicity at 10 µM amounted to 9.39%.

For the compound `CC(C)c1nc(CN2CCN(CC(O)c3ccccc3)CC2)no1` (stereo unspecified), the cytotoxicity at 10 µM is -3.6%.

`O=C(CNC(=O)C1CCCC1)NCc1cnn(-c2ccc(F)cc2F)c1`: the cytotoxicity at 10 µM came to 8.21%.

Turning to `Cc1noc(C2CCN(C(=O)c3c(C)noc3C)CC2)n1`, the cytotoxicity at 10 µM was determined as 5.65%.

As for `Clc1cccc(C(NCc2ncc[nH]2)c2ccccn2)c1` (stereo unspecified), the cytotoxicity at 10 µM is 0.863%.

For `CN1CCN(CCOc2ccc(NC(=O)c3ccoc3)cc2)CC1`, the cytotoxicity at 10 µM was -2.09%.

Take `COc1ccccc1N1CCCC(Nc2nccnc2C#N)C1` (stereo unspecified): the cytotoxicity at 10 µM was 18.3%.

With `Cn1ccnc1COc1ccc(CSc2nncn2C2CC2)cc1`, the cytotoxicity at 10 µM amounted to 3.67%.

As for `O=S(=O)(C1CC1)N1CCc2ncc(Cn3cncn3)n2CC1`, the cytotoxicity at 10 µM was 3.62%.

`COc1cccc(OCC2CCCN(C(=O)c3ncc(F)cc3F)C2)c1` (stereo unspecified): the cytotoxicity at 10 µM worked out at 6.35%.

Turning to `Cc1cc(C)n(CCN(C)Cc2c[nH]nc2-c2ccc3c(c2)OCO3)n1`, the cytotoxicity at 10 µM was 0.562%.

In the case of `CC(C)c1cc(C(=O)N2C[C@@H]3CC[C@H]2CN(Cc2cccnc2)C3)no1`, the cytotoxicity at 10 µM turned out to be 2.55%.

In the case of `CC(C)(C)OC(=O)N1CCCc2ccc(NCc3cc[nH]c3)cc21`, the cytotoxicity at 10 µM turned out to be 34.1%.

Consider `O=C(COCC(F)(F)F)NC1CCCc2cc(OC(F)F)ccc21` (stereo unspecified), for which the cytotoxicity at 10 µM is -5.36%.

Consider `CCOc1cc(=O)n2c(c1C(=O)OCc1ccc(OC)cc1)CCCC2`, for which the cytotoxicity at 10 µM is 5.95%.

Consider `CC(C)NC(=O)N1CCN(c2ccc(Cl)nn2)C(=O)C1`, for which the cytotoxicity at 10 µM was 5.01%.

On to `CC(C(=O)N1CCN(C(=O)c2ccc(F)cc2)CC1)n1ccnc1` (stereo unspecified), for which the cytotoxicity at 10 µM was -2.2%.

Take `O=C(CSc1nnc(N2CCNCC2)s1)Nc1ccccc1`: the cytotoxicity at 10 µM worked out at 2.84%.

Consider `Cc1nn(C)c(N(C)C)c1CNC1CCc2c(F)cccc21` (stereo unspecified), for which the cytotoxicity at 10 µM is -5.87%.

Take `CN(C)[C@@H]1CCN(C(=O)Cc2ccc(F)cc2)[C@H]1Cc1ccncc1`: the cytotoxicity at 10 µM was -84.7%.

For `O=C(NCc1ccc2[nH]c(=O)[nH]c2c1)c1ccc(CN2CCCC2)o1`, the cytotoxicity at 10 µM is -0.987%.

As to `Cc1cc(CNC(=O)NCC(O)c2cccc(C(F)(F)F)c2)no1` (stereo unspecified), the cytotoxicity at 10 µM is -6.79%.

With `O=C(CC1CC1)N[C@@H]1CN(c2ncccn2)C[C@@H]2CCCO[C@@H]21`, the cytotoxicity at 10 µM stood at 9.87%.

Regarding `O=C(Cc1ccc(F)cc1)N1CCN(CC(O)C2CC2)CC1` (stereo unspecified), the cytotoxicity at 10 µM is -15.2%.

Take `O=C(NCCN1CCCCCC1)c1coc(COc2ccc(F)cc2)n1`: the cytotoxicity at 10 µM was -4.07%.

For the compound `O=C(NC1CC1)N1CC[C@@H](O)[C@@H]1Cc1ccccc1`, the cytotoxicity at 10 µM stood at 1.91%.

For `COc1cc(OC)cc(N2CCC(NCc3cccs3)C2=O)c1` (stereo unspecified), the cytotoxicity at 10 µM was determined as 4.63%.

Take `CS(=O)(=O)NC[C@@H]1OC[C@H]2CN(Cc3ccccc3)CC[C@H]21`: the cytotoxicity at 10 µM was determined as 4.82%.

In the case of `Cc1noc2ncc(C(=O)N3CCCC(n4cccn4)C3)cc12` (stereo unspecified), the cytotoxicity at 10 µM is -1.39%.

Consider `CCc1cc(N(C)CCC(O)c2ccccc2)n2nccc2n1` (stereo unspecified), for which the cytotoxicity at 10 µM was -1.14%.

Regarding `CCC(CC)C(=O)N1CCC2(C1)CN(c1ccccc1)C(=O)CN2C` (stereo unspecified), the cytotoxicity at 10 µM amounted to 3.5%.

As to `O=C(Cc1ccccc1F)N1CCN(C(=O)c2ccoc2)CC1`, the cytotoxicity at 10 µM is 1.16%.

In the case of `CCOC(=O)[C@]12CCCN(Cc3nccs3)C[C@H]1CN(C(C)C)C2`, the cytotoxicity at 10 µM is -8.81%.

On to `Cc1ncsc1CN1C[C@H](OCC(C)C)[C@H]2OCCC[C@H]21`, for which the cytotoxicity at 10 µM is -140%.

As for `CCCn1ccnc1CN1CC[C@@H](NC(=O)c2cccnc2)[C@H](O)C1`, the cytotoxicity at 10 µM is -7.31%.

On to `Cc1cc(=O)n(CCNS(=O)(=O)c2ccccc2)cn1`, for which the cytotoxicity at 10 µM turned out to be 3.33%.

`COCC(=O)N1CC2(CCN(c3ccccc3)C2)C1`: the cytotoxicity at 10 µM amounted to 10.1%.

For `NC(=O)c1cnc2n1CCN(C(=O)c1ccc(-c3cc[nH]n3)cc1)C2`, the cytotoxicity at 10 µM is -2.79%.

In the case of `CCc1c(C)nn(CC(=O)NC(C(=O)O)c2c(C)n[nH]c2C)c1C` (stereo unspecified), the cytotoxicity at 10 µM worked out at 5.79%.

For `N#CCCN(Cc1ccco1)C(=O)CCCNC(=O)c1ccccc1`, the cytotoxicity at 10 µM came out at 8.15%.

For the compound `Cc1ccccc1CS(=O)(=O)c1nnc(C(C)NC(=O)OC(C)(C)C)o1` (stereo unspecified), the cytotoxicity at 10 µM was -1%.

For the compound `O=C(CCSc1ccccc1)NS(=O)(=O)c1ccc2c(c1)OCCO2`, the cytotoxicity at 10 µM was -5.69%.

Regarding `COc1ccc([C@@H]2CN(C(=O)CCn3cccn3)C[C@H]2NC(C)=O)cc1`, the cytotoxicity at 10 µM worked out at 7.18%.

For `Cn1cc(-c2cccc(CNC(=O)N3CCC[C@@H]3CO)c2)cn1`, the cytotoxicity at 10 µM is -5.89%.

In the case of `Cc1nc(C(NC(=O)CN(C)C(C)C)c2ccccc2F)no1` (stereo unspecified), the cytotoxicity at 10 µM is -2.64%.

Regarding `Cc1ccc(C)c(C(O)Cn2cc(Cl)c(=O)[nH]c2=O)c1` (stereo unspecified), the cytotoxicity at 10 µM is -6.81%.

Turning to `O=C(c1ccnc(-n2ccnc2)c1)N1CCCC(n2ccnc2)C1` (stereo unspecified), the cytotoxicity at 10 µM worked out at 0.956%.

Take `CC(CO)(NC(=O)Nc1nnc(C2CC2)s1)C1CCCCC1` (stereo unspecified): the cytotoxicity at 10 µM was determined as 20%.

As to `CN(Cc1cccs1)C(=O)c1ccc(N2CCOCC2)c(F)c1`, the cytotoxicity at 10 µM is -5.56%.

In the case of `CSCCC(C)NC(=O)N(C)Cc1cc(Cl)cn1C` (stereo unspecified), the cytotoxicity at 10 µM amounted to 3.04%.

On to `O=C(c1ccnnc1)N1CC2(CCN(c3ncccn3)C2)C1`, for which the cytotoxicity at 10 µM was 5.62%.

Turning to `Cc1cnn(CC2CCCN2C(=O)Cc2c(C)noc2C)c1` (stereo unspecified), the cytotoxicity at 10 µM amounted to 0.983%.

Consider `Cn1cc(C2COC3(CCN(C(=O)c4ccccn4)CC3)C2)cn1` (stereo unspecified), for which the cytotoxicity at 10 µM is -87.1%.

With `COCCN1CCN(C)C2(CCN(C(=O)c3ccnnc3)CC2)C1=O`, the cytotoxicity at 10 µM came to 11.6%.

With `O=C(O)c1cc(NS(=O)(=O)c2cccc(Cl)c2F)ccc1Cl`, the cytotoxicity at 10 µM was -4.92%.

Take `CCNC(=O)NC(=O)CNC1(c2noc(C)n2)CCCC1`: the cytotoxicity at 10 µM came out at 20.6%.

Turning to `NC(=O)C1CCN(C(=O)NCCOc2ccc3c(c2)OCO3)C1` (stereo unspecified), the cytotoxicity at 10 µM was -13.3%.

Take `O=C(O)COc1ccc(Cl)cc1CN1CCC2(CCNCC2)CC1`: the cytotoxicity at 10 µM came to 6.45%.

`COc1c(C(=O)N2CCOCC2)cnc2c1c(C)nn2C`: the cytotoxicity at 10 µM was found to be 1.64%.

Regarding `COCCN1CCC(CNC(=O)C2(c3cc(C)cc(C)c3)CCC2)C1` (stereo unspecified), the cytotoxicity at 10 µM was -7.4%.

For the compound `O=C(NCCNS(=O)(=O)N1CCCCCC1)c1ncccc1O`, the cytotoxicity at 10 µM is -6.11%.

With `N#Cc1ccc(NC(=O)C2CSCN2)cc1` (stereo unspecified), the cytotoxicity at 10 µM stood at 2.62%.

Consider `CCN(Cc1ccco1)C(C)c1nc(C)no1` (stereo unspecified), for which the cytotoxicity at 10 µM was -10.1%.

`Cc1cc(N)nc(SC2CCN(c3ccccc3F)C2=O)n1` (stereo unspecified): the cytotoxicity at 10 µM is -9.51%.

Regarding `N#Cc1nccnc1NC1CCN(c2ccccc2OC(F)F)C1` (stereo unspecified), the cytotoxicity at 10 µM amounted to 12.8%.

Consider `Cc1ccc2c(c1)N(C(=O)c1c[nH]c(C)cc1=O)CC(C)O2` (stereo unspecified), for which the cytotoxicity at 10 µM was 23.6%.

In the case of `CC(C)(C)c1nc(CNC2CCCN(c3cccnn3)C2)no1` (stereo unspecified), the cytotoxicity at 10 µM is 4.93%.
